Data published in ChEMBL document CHEMBL1671844, “Structure guided development of potent reversibly binding penicillin binding protein inhibitors” (ACS Med Chem Lett, 2011).
pIC50, pKi: −log10 of the molar value.

What was measured:
[1] = target: D-alanyl-D-alanine carboxypeptidase (Actinomadura sp. R39) (UniProt P39045); test: Inhibition of Actinomadura R39 PBP assessed as residual activity at 100 uM after 60 mins
How it was run: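 Percentage residual activity of R39 measured with compound at 100 μM, in triplicate.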

[2] = target: D-alanyl-D-alanine carboxypeptidase (Actinomadura sp. R39, UniProt P39045); test: Inhibition of Actinomadura R39 PBP after 60 mins
Chain of D-alanyl-D-alanine carboxypeptidase (P39045 whole entry): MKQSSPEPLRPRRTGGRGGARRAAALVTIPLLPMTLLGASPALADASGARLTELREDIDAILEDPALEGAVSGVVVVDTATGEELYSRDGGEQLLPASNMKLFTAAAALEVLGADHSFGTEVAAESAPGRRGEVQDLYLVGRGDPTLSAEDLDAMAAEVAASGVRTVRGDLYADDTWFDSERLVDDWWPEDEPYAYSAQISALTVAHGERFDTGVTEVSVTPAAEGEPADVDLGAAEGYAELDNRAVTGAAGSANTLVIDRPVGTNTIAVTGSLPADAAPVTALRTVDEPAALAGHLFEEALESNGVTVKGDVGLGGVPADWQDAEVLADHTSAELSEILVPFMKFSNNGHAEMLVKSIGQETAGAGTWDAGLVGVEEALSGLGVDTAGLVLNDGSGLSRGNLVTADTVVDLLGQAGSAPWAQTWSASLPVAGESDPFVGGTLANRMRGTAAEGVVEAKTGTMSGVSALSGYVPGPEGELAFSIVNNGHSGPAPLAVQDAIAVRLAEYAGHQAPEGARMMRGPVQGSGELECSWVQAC

Chain of D-alanyl-D-alanine carboxypeptidase (Actinomadura sp. R39) (P39045 whole entry): as above

SMILES	Activity [1]	pIC50 [2]	pKi [2]
C[C@@H](NC(=O)c1c(F)cccc1F)B(O)O	0%	6.30	–
C[C@@H](NC(=O)c1c(F)cccc1-c1ccccc1)B(O)O	0%	6.57	–
C[C@@H](NC(=O)c1c(Cl)cccc1Cl)B(O)O	3%	5.38	–
C[C@@H](NC(=O)c1ccccc1Cc1ccccc1)B(O)O	5%	5.74	–
C[C@@H](NC(=O)c1ccc2sccc2c1)B(O)O	8%	5.66	–
C[C@H](NC(=O)c1c(F)cccc1F)B(O)O	3%	5.48	–
C[C@@H](NC(=O)c1ccccc1C(c1ccccc1)c1ccccc1)B(O)O	1%	> 7.10	7.20
C[C@@H](NC(=O)c1ccccc1-c1ccccc1)B(O)O	5%	5.88	–
C[C@@H](NC(=O)c1ccc2ccccc2c1)B(O)O	19%	4.85	–
CC(C)c1ccccc1C(=O)N[C@H](C)B(O)O	36%	4.23	–
C[C@@H](NC(=O)c1ccccc1NS(=O)(=O)c1ccccc1)B(O)O	3%	6.43	–
C[C@H](NC(=O)c1ccccc1Cc1ccccc1)B(O)O	16%	5.14	–
C[C@@H](NC(=O)c1ccccc1C(=O)c1ccc2ccccc2c1)B(O)O	0%	7.10	6.98
